Assay results published in ChEMBL document CHEMBL1138512, “A class of 2,4-bisanilinopyrimidine Aurora A inhibitors with unusually high selectivity against Aurora B” (J Med Chem, 2009).

Experiments:
Aurora kinase A [1] = target: T1, Aurora kinase A (Homo sapiens, UniProt O14965); experiment: Inhibition of N-terminal flag-tagged Aurora A expressed in Escherichia coli BL21-DE3 by ELISA
T1 sequence (O14965 whole entry): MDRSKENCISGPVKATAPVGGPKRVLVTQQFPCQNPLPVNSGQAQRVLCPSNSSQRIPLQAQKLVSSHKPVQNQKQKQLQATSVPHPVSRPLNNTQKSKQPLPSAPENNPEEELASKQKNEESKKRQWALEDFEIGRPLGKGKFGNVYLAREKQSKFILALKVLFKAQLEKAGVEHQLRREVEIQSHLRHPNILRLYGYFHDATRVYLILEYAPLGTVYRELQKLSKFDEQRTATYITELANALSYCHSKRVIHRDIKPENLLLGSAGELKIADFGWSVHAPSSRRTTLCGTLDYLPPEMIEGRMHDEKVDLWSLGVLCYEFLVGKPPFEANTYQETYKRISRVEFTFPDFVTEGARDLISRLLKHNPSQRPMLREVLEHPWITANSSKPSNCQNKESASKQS

HCT-116 = experiment: Antiproliferative activity against human HCT116 cells after 4 days by celltiter assay; assay type: functional, cell-based; settings: HCT-116, 96 h
HT-29 = experiment: Antiproliferative activity against human HT-29 cells after 4 days by celltiter assay; assay type: functional, cell-based; settings: HT-29, 96 h
Aurora kinase B [2] = target: Aurora kinase B (Homo sapiens, UniProt Q96GD4, E161T); experiment: Inhibition of N-terminal flag-tagged Aurora B E161T mutant expressed in Escherichia coli BL21-DE3
Chain of Aurora kinase B (Homo sapiens, UniProt Q96GD4, E161T) (Q96GD4 whole entry E161T): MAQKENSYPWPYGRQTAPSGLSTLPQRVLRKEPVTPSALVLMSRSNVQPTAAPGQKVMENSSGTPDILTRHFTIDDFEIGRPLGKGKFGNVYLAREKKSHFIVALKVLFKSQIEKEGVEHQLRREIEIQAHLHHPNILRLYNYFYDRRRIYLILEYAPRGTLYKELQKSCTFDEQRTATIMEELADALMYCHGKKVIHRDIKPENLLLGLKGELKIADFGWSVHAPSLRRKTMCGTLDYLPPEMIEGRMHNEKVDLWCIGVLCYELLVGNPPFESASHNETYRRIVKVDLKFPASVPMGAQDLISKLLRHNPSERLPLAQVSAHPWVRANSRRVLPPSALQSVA

Aurora kinase B [3] = target: T2, Aurora kinase B (Homo sapiens, UniProt Q96GD4); experiment: Inhibition of Aurora B in human HCT116 cells assessed as complete loss of phospho-histone H3 staining by immunofluorescence assay
T2 sequence (Q96GD4 whole entry): as the sequence (Q96GD4 whole entry E161T) above, with T161E counted along it

[4] = target: Cyclin-dependent kinase 2 (Homo sapiens, UniProt P24941); experiment: Inhibition of CDK2/cyclin A
Aurora kinase B [5] = target: T2, Aurora kinase B; experiment: Inhibition of Aurora B in human HT29 cells assessed as complete loss of phospho-histone H3 staining by immunofluorescence assay; assay type: cell-based, HT-29
Summary of the method: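 Immunofluorescence for phospho-S10 histone H3 in HCT116 or HT29 cells, scored visually. Value taken as the lowest inhibitor concentration giving complete loss of staining, so it lies above the IC50. Units µM.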

Aurora kinase A [6] = target: Aurora kinase A (Homo sapiens, UniProt O14965, T217E); experiment: Inhibition of N-terminal flag-tagged Aurora A T217E mutant expressed in Escherichia coli BL21-DE3
Chain of Aurora kinase A (Homo sapiens, UniProt O14965, T217E) (O14965 whole entry I57V/T217E): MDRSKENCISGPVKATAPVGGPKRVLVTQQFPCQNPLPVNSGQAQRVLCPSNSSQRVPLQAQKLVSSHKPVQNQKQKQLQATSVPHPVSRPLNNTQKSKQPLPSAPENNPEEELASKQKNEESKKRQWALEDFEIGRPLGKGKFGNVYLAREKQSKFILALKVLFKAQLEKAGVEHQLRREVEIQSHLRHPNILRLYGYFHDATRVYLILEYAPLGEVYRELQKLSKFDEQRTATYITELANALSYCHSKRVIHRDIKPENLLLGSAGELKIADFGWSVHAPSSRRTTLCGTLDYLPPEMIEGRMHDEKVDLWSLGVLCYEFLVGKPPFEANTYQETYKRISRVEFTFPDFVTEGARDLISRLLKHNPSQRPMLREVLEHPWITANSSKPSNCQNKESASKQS

Aurora kinase B [7] = target: T2, Aurora kinase B; experiment: Inhibition of N-terminal flag-tagged Aurora B expressed in Escherichia coli BL21-DE3 by ELISA
Aurora kinase A [8] = target: T1, Aurora kinase A; experiment: Inhibition of Aurora A in human HCT116 cells assessed as complete loss of phospho-Aurora A staining in centrosomes by immunofluorescence assay; assay type: cell-based, HCT-116

SMILES	IC50 (Aurora kinase A [1]) [nM]	other results
O=C(O)c1ccc(Nc2ncc3c(n2)-c2ccc(Cl)cc2C(c2c(F)cccc2F)=NC3)cc1 [MLN-8054]	–	IC50 (HCT-116): 100 nM; IC50 (HT-29): 150 nM
COc1ccc(Nc2nc(Nc3ccc(O)cc3)ncc2F)cc1	78	–
O=C(Nc1ccc(Nc2nc(Nc3ccc(O)cc3)ncc2F)cc1)c1ccccc1	18	–
CCN1CCN(C(=O)Cc2ccc(Nc3ncc(F)c(Nc4ccc(C(=O)Nc5ccccc5Cl)cc4)n3)cc2)CC1	3.4	IC50 (Aurora kinase B [2]): 55 nM; IC50 (HCT-116): 190 nM; IC50 (Aurora kinase B [3]): > 50000 nM; IC50 [4]: > 16000 nM; IC50 (Aurora kinase B [5]): > 27000 nM; IC50 (Aurora kinase A [6]): 2000 nM; IC50 (Aurora kinase B [7]): 3400 nM; IC50 (HT-29): 2900 nM; IC50 (Aurora kinase A [8]): 2500 nM
CCc1cnc(Nc2ccc(O)cc2)nc1Nc1ccc(O)cc1	150	–
O=C(NC1CC1)c1ccc(Nc2nc(Nc3ccc(O)cc3)ncc2F)cc1	54	IC50 (HCT-116): 2000 nM; IC50 (Aurora kinase B [3]): > 25000 nM; IC50 (Aurora kinase B [5]): > 30000 nM; IC50 (Aurora kinase B [7]): 3800 nM; IC50 (HT-29): 27000 nM
Oc1ccc(Nc2ccnc(Nc3ccc(O)cc3)n2)cc1	490	–
Cc1ccccc1Nc1nc(Nc2ccc(O)cc2)ncc1F	67	–
Cc1cnc(Nc2ccc(O)cc2)nc1Nc1ccc(O)cc1	34	–
O=C(Nc1ccc(O)cc1)c1ccc(Nc2nc(Nc3ccc(O)cc3)ncc2F)cc1	13	–
COc1ccc(Nc2ncc(F)c(Nc3ccc(OC)cc3)n2)cc1	130	–
CC(C)NC(=O)c1ccc(Nc2nc(Nc3ccc(O)cc3)ncc2F)cc1	51	–
Oc1ccc(Nc2ncc(F)c(Nc3ccc(O)cc3)n2)cc1	30	–
N#Cc1cnc(Nc2ccc(O)cc2)nc1Nc1ccc(O)cc1	23	–
Oc1ccc(Nc2ncc(C(F)(F)F)c(Nc3ccc(O)cc3)n2)cc1	14	–
Cc1ccc(Nc2nc(Nc3ccc(O)cc3)ncc2F)cc1	75	–
Cc1nc(Nc2ccc(O)cc2)nc(Nc2ccc(O)cc2)c1C	> 17000	–

The next lines start with results.

IC50 (Aurora kinase A [1]) [nM]	SMILES	other results
20	Cc1ccccc1NC(=O)c1ccc(Nc2nc(Nc3ccc(O)cc3)ncc2F)cc1	–
28	O=C(Nc1ccccc1O)c1ccc(Nc2nc(Nc3ccc(O)cc3)ncc2F)cc1	–
9	O=C(Nc1ccccc1F)c1ccc(Nc2nc(Nc3ccc(O)cc3)ncc2F)cc1	–
19	O=C(Nc1ccccc1)c1ccc(Nc2nc(Nc3ccc(O)cc3)ncc2F)cc1	–
36	COc1cccc(NC(=O)c2ccc(Nc3nc(Nc4ccc(O)cc4)ncc3F)cc2)c1	–
25	O=C(Nc1ccc(F)cc1)c1ccc(Nc2nc(Nc3ccc(O)cc3)ncc2F)cc1	–
